Six molecules from PMC3523546 (Journal of Medicinal Chemistry, 2012) can be followed below.

The test system of series [1] is DU145 cells. Description: Cellular uptake of FITC peptides by FACS. It is filed as cell-based. As to conditions: for geometric mean of the distribution (GeoMean), range over both wash conditions: DU145, 10 μM FITC peptide, 1 h, FACS. The gist of the method: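 DU145 cells (4 × 10^5) incubated 1 h in serum-free RPMI with 10 μM FITC-labelled peptide, then pelleted. Pellets washed twice with 0.05% trypsin, 5 min at 37 °C, to strip membrane-bound label. Propidium iodide (10 μg/mL, 2 min) excluded membrane-damaged cells. At least 10000 events acquired per sample, excluding clumps and debris. Uptake reported as geometric mean fluorescence.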
On the technique in general: In flow cytometry, cells or beads pass a laser one at a time.

The subject of series [2] is LNCaP cells. Description: MTT proliferation assay, LNCaP. It is filed as cell-based. As to conditions: 72 h. An outline of the steps: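 LNCaP cells seeded at 2500 per well on poly-lysine-coated plates in RPMI 1640 with 10% FBS. Medium changed after 24 h, then peptide exposure for 72 h. MTT (1 mg/mL final) incubated 4 h; formazan dissolved in 2-propanol–HCl. Signal normalised to vehicle-treated cells (water, 0.1% DMSO).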
A general note: Formazan colour is commonly taken as a measure of viable cells.

Series [3] has as its system DU145 cells. In words: MTT proliferation assay, DU145. It is filed as cell-based. Conditions: 72 h. An outline of the steps: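 DU145 cells seeded at 1500 per well in RPMI 1640 with 5% FBS. After 24 h, medium changed and peptide added for 72 h. MTT added (1 mg/mL final) for 4 h, then formazan dissolved in 2-propanol–HCl. Metabolic activity normalised to vehicle (bidistilled water, 0.1% DMSO). IC50 from curve fitting; tabulated IC50 are means of five independent experiments.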

Another series deals with amino-peptidases. In words: Stability of the peptide to amino-peptidases. It counts as in vitro ADME. As to conditions: N-terminal Leu replaced by DLeu, versus ML-peptide; unpublished data.
The subject of series [4] is LNCaP cells. Description: Cell cycle analysis. It is filed as cell-based. As to conditions: 200 μM, 96 h. An outline of the steps: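 LNCaP cells (4 × 10^5 per 10 cm dish) grown 24 h untreated, then given vehicle (0.1% DMSO) or 100 or 200 μM peptide in 10% FBS medium for 96 h, with medium changed every 24 h. Cells trypsinised, fixed in ice-cold ethanol (30 min, room temperature), and stained with propidium iodide plus RNaseA in HEPES pH 7.2 buffer. Flow cytometry: ≥10000 gated singlets. Phase percentages taken from living cells. Three experiments in duplicate; unpaired two-tailed t test.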

Series [5] deals with T1, P6 Leu hexapeptide inhibitor.
T1 chain: LLRVKR
Description: enzyme inhibition assay.

Series [6] has as its target T2, P6 Arg hexapeptide inhibitor.
T2 chain: RLRVKR
In words: enzyme inhibition assay.

The target of series [7] is T3, P6 Lys hexapeptide inhibitor.
T3 chain: KLRVKR
Description: enzyme inhibition assay.

In a further series the target is T4, PC7 prodomain prodomain (Homo sapiens, UniProt Q16549).
T4 chain: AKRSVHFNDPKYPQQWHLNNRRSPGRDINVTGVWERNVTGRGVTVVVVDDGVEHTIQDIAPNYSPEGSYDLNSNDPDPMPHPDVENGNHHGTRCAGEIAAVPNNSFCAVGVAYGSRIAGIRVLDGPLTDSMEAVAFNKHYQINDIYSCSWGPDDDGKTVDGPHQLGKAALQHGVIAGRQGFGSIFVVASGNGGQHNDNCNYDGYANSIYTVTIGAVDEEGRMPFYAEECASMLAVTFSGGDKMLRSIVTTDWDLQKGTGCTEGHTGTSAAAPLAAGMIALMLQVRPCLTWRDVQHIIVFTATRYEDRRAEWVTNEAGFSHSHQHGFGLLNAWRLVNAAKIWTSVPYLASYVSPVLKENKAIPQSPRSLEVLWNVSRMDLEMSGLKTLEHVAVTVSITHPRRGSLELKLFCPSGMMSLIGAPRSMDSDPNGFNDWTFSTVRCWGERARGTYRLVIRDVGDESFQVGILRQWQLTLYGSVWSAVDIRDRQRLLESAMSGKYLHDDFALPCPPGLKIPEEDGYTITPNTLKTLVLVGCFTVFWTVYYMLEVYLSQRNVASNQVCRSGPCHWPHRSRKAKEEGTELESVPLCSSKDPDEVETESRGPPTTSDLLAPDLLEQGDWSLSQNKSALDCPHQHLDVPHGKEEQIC
Description: enzyme inhibition assay.

Square brackets hold non-standard residues; d marks the D form. Peptide text beside a SMILES is read from it. * marks the point of attachment. FITC = O=C1OC2(c3ccc(O)cc3Oc3cc(O)ccc32)c2ccc(NC(=S)*)cc21; βAla = NCCC(=O)O

For “FITC-C8-LLLLRVKR-NH2 ({FITC-C8}-LLLLRVKR-NH2)”, the “geometric mean of the distribution (GeoMean), range over both wash conditions” value with DU145 cells [1] is reported as 260.08–261.95. Further, in the series on DU145 cells [1] (DU145, FACS), the “GeoMean compared to the control FITC-β-Ala-ML-peptide” value came to 5 fold.

`CC(=O)N[C@@H](CC(C)C)C(=O)N[C@@H](CC(C)C)C(=O)N[C@@H](CC(C)C)C(=O)N[C@@H](CC(C)C)C(=O)N[C@@H](CCCNC(=N)N)C(=O)N[C@H](C(=O)N[C@@H](CCCCN)C(=O)N[C@H](CCCNC(=N)N)C(N)=O)C(C)C` [Ac-LLLLRVK[DArg]-NH2] (Ac-LLLLRVK[dR]-NH2): the “inhibition of proliferation” value with LNCaP cells [2] and in the series on DU145 cells [3] was “poor proliferation inhibitor” in each case.

For `CC(=O)N[C@H](CC(C)C)C(=O)N[C@@H](CC(C)C)C(=O)N[C@@H](CC(C)C)C(=O)N[C@@H](CC(C)C)C(=O)N[C@@H](CCCNC(=N)N)C(=O)N[C@H](C(=O)N[C@@H](CCCCN)C(=O)N[C@@H](CCCNC(=N)N)C(N)=O)C(C)C` [Ac-[DLeu]LLLRVKR-NH2], the “stability of the peptide to amino-peptidases” value in the series with amino-peptidases was “improved stability”. In addition, in the series with LNCaP cells [4], the “increase in the G0/G1 population” value is 10%.

On to “FITC-[β-Ala]-LLLLRVKR-NH2 ({FITC-βAla}-LLLLRVKR-NH2)”, for which the “geometric mean of the distribution (GeoMean), range over both wash conditions” value in the series on DU145 cells [1] is recorded as 48.90–52.82.

For the molecule `CC(=O)N[C@@H](CCCNC(=N)N)C(=O)N[C@@H](C)C(=O)N[C@@H](CCCNC(=N)N)C(=O)N[C@@H](CCCNC(=N)N)C(=O)N[C@@H](CCCNC(=N)N)C(=O)N[C@@H](CCCCN)C(=O)N[C@@H](CCCCN)C(=O)N[C@@H](CCCNC(=N)N)C(=O)N[C@H](C(N)=O)[C@@H](C)O` [reference compound], the “inhibition of proliferation” value with LNCaP cells [2] and with DU145 cells [3] was “no antiproliferative effects” in each case.

B1: PACE4 (protein)
chain: QVRSDPQALYFNDPIWSNMWYLHCGDKNSRCRSEMNVQAAWKRGYTGKNVVVTILDDGIERNHPDLAPNYDSYASYDVNGNDYDPSPRYDASNENKHGTRCAGEVAASANNSYCIVGIAYNAKIGGIRMLDGDVTDVVEAKSLGIRPNYIDIYSASWGPDDDGKTVDGPGRLAKQAFEYGIKKGRQGLGSIFVWASGNGGREGDYCSCDGYTNSIYTISVSSATENGYKPWYLEECASTLATTYSSGAFYERKIVTTDLRQRCTDGHTGTSVSAPMVAGIIALALEANSQLTWRDVQHLLVKTSRPAHLKASDWKVNGAGHKVSHFYGFGLVDAEALVVEAKKWTAVPSQHMCVAASDKRPRSIPLVQVLRTTALTSACAEHSDQRVVYLEHVVVRTSISHPRRGDLQIYLVSPSGTKSQLLAKRLLDLSNEGFTNWEFMTVHCWGEKAEGQWTLEIQDLPSQVRNPEKQGKLKEWSLILYGTAEHPYHTFSAHQSRSRMLELSAPELEPPKAALSPSQVEVPEDEEDYTAQSTPGSANILQTSVCHPECGDKGCDGPNADQCLNCVHFSLGSVKTSRKCVSVCPLGYFGDTAARRCRRCHKGCETCSSRAATQCLSCRRGFYHHQEMNTCVTLCPAGFYADESQKNCLKCHPSCKKCVDEPEKCTVCKEGFSLARGSCIPDCEPGTYFDSELIRCGECHHTCGTCVGPGREECIHCAKNFHFHDWKCVPACGEGFYPEEMPGLPHKVCRRCDENCLSCAGSSRNCSRCKTGFTQLGTSCITNHTCSNADETFCEMVKSNRLCERKLFIQFCCRTCLLAG
In the case of B1, the Ki stood at 49 nM in series [5], 40 nM in series [6], 37 nM in series [7] and 0.34 nM with PC7 prodomain prodomain.

The Ki is a dissociation constant, usually derived from enzyme kinetics or from competition with a known ligand.
